# Screening data from PubChem.
# Most compounds without a hit are left out; they make up all but 2.5% or so of the library.
# TDP2 absorb: blocks human TDP2 phosphodiesterase activity | O95551 | recombinant TDP2, T5PNP hydrolysis, p-nitrophenol absorbance 415 nm | inhibition, % at 12.8 µM | 370,000 compounds, 0.34% hits;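 active = inhibition above the mean of all tested compounds plus 3 SD, set per campaign, cut at about 25% in these data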;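 note: 0% = DMSO with enzyme and 100% = buffer with substrate but no TDP2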
#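 Evaluation: % inhibition relative to enzyme-containing and enzyme-free wells. Material: recombinant human TDP2. Benchmarks: enzyme-free and DMSO wells. Timing: enzyme reaction with compound for 2 h at 37 °C. Compound dosing: 12.8 µM only. Measured by: p-Nitrophenol epi absorbance. Reagent: T5PNP substrate at 5 mM, a TopII-DNA adduct mimic. Replication: single well per compound.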
# PRMT1 FP inh: inhibitors of human PRMT1. Q99873. inhibition, % at 2.79 µM. recombinant PRMT1, activity-based probe fluorescence polarization. AID 652257. 370,000 compounds, 1.3% hits;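 active = inhibition above about 21% made by adding two undisclosed values, limit read from the data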
# Target sequence (Q99873 whole entry, looked up): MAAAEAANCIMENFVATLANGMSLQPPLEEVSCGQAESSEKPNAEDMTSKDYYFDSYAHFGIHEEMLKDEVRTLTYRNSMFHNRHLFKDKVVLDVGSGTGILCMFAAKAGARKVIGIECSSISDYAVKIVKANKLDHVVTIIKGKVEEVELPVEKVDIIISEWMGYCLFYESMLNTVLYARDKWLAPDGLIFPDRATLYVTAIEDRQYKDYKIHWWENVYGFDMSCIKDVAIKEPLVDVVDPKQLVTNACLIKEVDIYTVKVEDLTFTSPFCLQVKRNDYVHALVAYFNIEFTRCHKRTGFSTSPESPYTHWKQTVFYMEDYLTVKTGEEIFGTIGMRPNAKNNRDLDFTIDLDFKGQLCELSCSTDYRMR
# GSTO1 counter: counter-screen for RBBP9 inhibitors: inhibitors of human GSTO1; 300,000 compounds, 1.1% hits; P78417; inhibition, % at 5.96 µM; AID 1974; recombinant GSTO1, activity-based probe fluorescence polarization;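 active = inhibition above the campaign mean inhibition plus 3 SD, cut at about 35% in these data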;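 note: 0% = GSTO1-1 with DMSO and 100% = wells lacking GSTO1-1 enzyme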
# Target sequence (P78417 whole entry, looked up): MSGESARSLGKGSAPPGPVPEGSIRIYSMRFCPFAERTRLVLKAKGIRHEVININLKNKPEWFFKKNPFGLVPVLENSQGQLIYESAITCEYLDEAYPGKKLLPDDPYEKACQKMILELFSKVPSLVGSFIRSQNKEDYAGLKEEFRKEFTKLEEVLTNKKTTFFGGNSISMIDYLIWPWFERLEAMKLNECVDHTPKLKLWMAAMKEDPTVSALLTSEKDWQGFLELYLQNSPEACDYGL
# PAD4 FP inh: PAD4 (human) enzyme inhibition. 330,000 compounds, 0.41% hits. AID 485272. inhibition, % at 6.36 µM. recombinant PAD4, RCA probe fluorescence polarization. Q9UM07;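 active = percent inhibition above a cutoff equal to the mean of all tested compounds plus 3 SD, cut at about 15% in these data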;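 note: 0% = PAD4 with RCA probe and DMSO and 100% = probe without PAD4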
# E coli Lon inh: E. coli protease La inhibition; 360,000 compounds, 0.42% hits; inhibition, % at 7.94 µM; purified E. coli Lon protease, fluorescence polarization; in the data active = inhibition above about 13%, passing the limit was not always enough;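 note: 0% = enzyme with probe and DMSO and 100% = no enzyme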
# GSTO1 confirm: confirmation of human GSTO1 inhibitors | 2,400 compounds, 54% hits | inhibition, % at 5.96 µM | recombinant GSTO1, probe fluorescence polarization | shares compounds with GSTO1 counter | AID 2176;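 active = inhibition above the primary screen's cutoff, its mean inhibition plus 3 SD, cut at about 35% in these data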;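 note: loss of polarization as inhibitors block binding of rhodamine sulfonate ester activity probe; 0% = GSTO1 with DMSO and 100% = wells lacking GSTO1 enzyme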
# PAD4 confirm: PAD4 (human) inhibition, confirmed; shares compounds with PAD4 FP inh; recombinant PAD4, RCA probe fluorescence polarization; inhibition, % at 6.36 µM; 1,200 compounds, 28% hits; AID 488796;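 active = mean inhibition across replicates above the hit cutoff set by the earlier primary screen, cut at about 15% in these data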;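 note: inhibitors block active-site labeling by the probe so polarization falls; 0% = PAD4 with probe and DMSO and 100% = probe without PAD4 enzyme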
# eLon confirm: confirmation of E. coli Lon protease inhibitors; shares compounds with E coli Lon inh; purified E. coli Lon, fluorescence polarization; inhibition, % at 7.94 µM; 1,400 compounds, 31% hits; AID 602230; in the data active = inhibition above about 16%;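 note: 0% = enzyme with probe and DMSO and 100% = no enzyme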
# PRMT1 inh conf: confirmation of human PRMT1 inhibitors | 3,300 compounds, 42% hits | recombinant His-PRMT1, activity-based probe fluorescence polarization | shares compounds with PRMT1 FP inh | inhibition, % at 2.79 µM;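 active = mean inhibition across replicates above the hit cutoff derived for the earlier primary screen, cut at about 22% in these data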
# TDP2 confirm: confirmation of human TDP2 inhibitors; shares compounds with TDP2 absorb; inhibition, % at 12.8 µM; 1,100 compounds, 22% hits; recombinant human TDP2, absorbance read-out; in the data active = inhibition above about 25%;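 note: 0% = vehicle with enzyme and 100% = no enzyme buffer only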
# An asterisk follows results filed as active; nt = no result shown; + = active, no number.
SMILES,TDP2 absorb,PRMT1 FP inh,GSTO1 counter,PAD4 FP inh,E coli Lon inh,GSTO1 confirm,eLon confirm,others
CN=C1S/C(=C/c2cc(C)n(Cc3ccccc3)c2C)C(=O)N1C,-9.5,-1.5,nt,nt,nt,nt,nt,
Cc1cccc(C)c1NC(=O)C1C(c2ccc3c(c2)OCO3)=Nc2ccccc2N1C(=O)c1ccccn1 (stereo unspecified),-5.7,-3.6,nt,nt,nt,nt,nt,
CC1(C)CC(N2CCOCC2)=CC(=S)N1,nt,nt,nt,nt,17.1,nt,nt,
COc1cc(O)cc2cc3c(c(O)c12)C(=O)CC(C)(O)O3 (stereo unspecified),0.3,10.6,47.4*,-5.4,18.4*,31.4,24.0*,
COc1ccc2nc(-c3ccco3)c(-c3ccco3)nc2c1,15.4,63.1*,71.9*,2.5,19.3*,41.0*,-7.5,
C=CCNc1nnc(Cc2ccc(C(C)C)cc2)c(=O)[nH]1,nt,nt,3.2,-3.8,-4.5,nt,nt,
CNc1ccc2c3c(cccc13)C(=O)N(C)C2=O,-6.6,+,40.1*,94.7*,+,31.5,+,PAD4 confirm=86.3*
COc1ccc(N)cc1-n1c(C)ccc1C,-8.0,27.3*,44.6*,10.3,51.6*,5.9,18.1*,
Cc1c(C)n(C)c2ccc(C(=O)NCCCN3CCCC3)cc12,8.4,-1.1,2.5,-7.3,-4.1,nt,nt,
CN1CCc2cc3c(c4c2[C@H]1[C@H](O)c1ccccc1-4)OCO3,3.7,49.2*,68.7*,37.0*,58.9*,29.7,26.6*,PAD4 confirm=34.5*
O=C(Nc1ccc2c(c1)OCO2)OC1CCC12CCCCC2 (stereo unspecified),8.3,-1.1,nt,nt,nt,nt,nt,
C#CCCCN([C@H](C(=O)OC)C(C)C)S(=O)(=O)c1ccc(F)cc1Br,-11.5,1.8,nt,nt,nt,nt,nt,
CCCCN(C(=O)CC1CCCC1)c1c(N)n(CC(C)C)c(=O)[nH]c1=O,2.5,0.4,-2.1,2.7,-7.2,nt,nt,
CCCCNC(=O)c1ccc2nc(-c3ccco3)c(-c3ccco3)nc2c1,-2.5,41.5*,70.4*,-7.2,2.1,24.2,nt,PRMT1 inh conf=48.1*
O=C(NC1CCCCN(Cc2cccc(Cl)c2)C1=O)c1ccc2ccccc2c1 (stereo unspecified),-5.0,-8.2,nt,nt,nt,nt,nt,
O=C1C(NS(=O)(=O)c2cccs2)=C(N2CCN(c3cccc(Cl)c3)CC2)C(=O)c2ccccc21,4.2,11.4,49.8*,-11.9,19.4*,13.9,32.0*,
CC1(C)OC(=O)C(=Cc2ccc(-c3ccc(Cl)c(C(=O)O)c3)o2)C(=O)O1,5.3,14.7,11.2,-2.1,-6.2,nt,nt,
Cc1ccccc1C(=O)NN1C(=O)CSC1=S,-20.2,6.6,7.2,-25.9,-14.6,nt,nt,
COc1cc(/C=N/NC(=O)c2ccncc2)c([N+](=O)[O-])cc1OC,17.7,-1.2,1.7,0.7,9.6,nt,nt,
CCOC(=O)[C@@]12CCCC3=C1N(CCC3)C(=O)[C@H]2CC(=O)NCCC(C)C,4.5,-0.1,nt,nt,nt,nt,nt,
COc1ccc(N=Nc2nc3cc(Br)c(Br)cc3n2C)c(OC)c1,7.3,69.1*,40.2*,9.3,162.9*,33.2,127.9*,PRMT1 inh conf=49.1*
CCOC(=O)NC1(NCc2ccccc2)Oc2ccccc2O1,0.9,26.4*,60.7*,-2.9,-5.7,5.4,nt,PRMT1 inh conf=4.8
COCCn1c(N)c(S(=O)(=O)c2cccs2)c2nc3ccccc3nc21,57.5*,2.8,81.0*,21.9*,0.0,2.2,nt,PAD4 confirm=-5.0;TDP2 confirm=-6.5
CC(=O)[C@]1(O)Cc2c(O)c3c(c(O)c2[C@@H](O[C@H]2C[C@H](N)[C@H](O)[C@H](C)O2)C1)C(=O)c1ccccc1C3=O,nt,nt,67.0*,84.2*,nt,59.1*,nt,PAD4 confirm=89.4*
CNc1nc(N)c([N+](=O)[O-])c(Nc2cccc(OC)c2)n1,-1.9,-2.1,nt,nt,nt,nt,nt,
SMILES,TDP2 absorb,PRMT1 FP inh,GSTO1 counter,PAD4 FP inh,E coli Lon inh,GSTO1 confirm,eLon confirm,others
N#Cc1c(NC(=O)c2ccc(Br)o2)n(-c2ccccc2)c2nc3ccccc3nc12,27.9*,-2.0,73.7*,36.3*,-42.2,85.0*,nt,PAD4 confirm=19.9*;TDP2 confirm=59.6*
COc1ccccc1NS(=O)(=O)c1cc(N)ccc1N1CCCC1,0.8,7.3,nt,1.3,0.2,nt,nt,
Cc1ccccc1N=Cc1cccc(O)c1O,nt,nt,69.6*,2.6,15.1*,9.6,30.3*,
O=C(c1sc2cc(F)ccc2c1Cl)N1CCN(c2cccc(Cl)c2)CC1,10.9,4.6,-3.1,1.1,0.0,nt,nt,
COc1ccc2c3c(cccc13)N(C)N=C2C,10.3,47.9*,70.0*,10.3,36.7*,64.0*,21.0*,
O=C(COC(=O)c1ccc([N+](=O)[O-])s1)Nc1ccccc1,49.8*,-0.7,64.8*,33.4*,1.1,12.9,nt,PAD4 confirm=4.2;TDP2 confirm=22.2
Cc1c2cc(O)c(=O)cc-2oc2cc(O)c(O)cc12,45.8*,67.5*,95.9*,64.8*,48.1*,106.9*,196.5*,PRMT1 inh conf=136.8*
COc1cc(/C=C2\S/C(=N/S(=O)(=O)c3ccccc3)NC2=O)c([N+](=O)[O-])cc1OC,7.6,29.8*,38.1*,-15.2,4.7,31.3,nt,PRMT1 inh conf=1.8
CCN(CC)C(=O)CC[C@@H]1CC[C@]2(CCCN(C(=O)c3cccnc3)C2)O1,5.6,-4.4,nt,nt,nt,nt,nt,
S=C(Nc1ccc(N2CCOCC2)cc1)Nc1ccc2nc(-c3ccco3)c(-c3ccco3)nc2c1,14.1,42.9*,49.8*,3.0,43.1*,5.5,84.5*,
CN1CCc2cccc3c2[C@H]1Cc1ccc(O)c(O)c1-3,-13.0,85.8*,88.6*,5.9,2.5,5.7,nt,PRMT1 inh conf=38.2*
Cc1cc(=O)[nH]c(SCC(=O)Nc2ccc(N3CCCCC3)cc2)n1,2.9,0.2,nt,-7.2,-10.8,nt,nt,
O=S1(=O)CC(N2CCCC2)CN1 (stereo unspecified),8.1,-1.8,nt,nt,nt,nt,nt,
CCOC(=O)c1c(NCc2ccccc2)n[nH]c1C,-10.7,3.8,7.7,0.3,-10.6,nt,nt,
CC(C)(C)c1cc(C(=O)N/N=C/c2ccc(-c3ccccc3[N+](=O)[O-])o2)n[nH]1,14.3,4.7,52.0*,47.5*,25.1*,3.8,7.0,PAD4 confirm=-7.4
Cn1c(N)c(C(=O)c2ccc(Cl)c(S(=O)(=O)N3CCCCCC3)c2)c(=O)n(C)c1=O,1.9,-3.7,nt,-1.7,-5.3,nt,nt,
